Data as given in ChEMBL document CHEMBL3102750 (J Med Chem, 2013).

Tests used:
[1] = target: T1, Muscarinic acetylcholine receptor M4 (Homo sapiens, UniProt P08173); assay: Negative allosteric modulation of human muscarinic acetylcholine receptor M4 expressed in CHO cells assessed as inhibition of acetylcholine-induced calcium mobilization incubated for 150 secs prior to acetylcholine induction by Fluo-4 AM staining-based fluorescence assay; assay type: functional, cell-based
T1 sequence (P08173 whole entry): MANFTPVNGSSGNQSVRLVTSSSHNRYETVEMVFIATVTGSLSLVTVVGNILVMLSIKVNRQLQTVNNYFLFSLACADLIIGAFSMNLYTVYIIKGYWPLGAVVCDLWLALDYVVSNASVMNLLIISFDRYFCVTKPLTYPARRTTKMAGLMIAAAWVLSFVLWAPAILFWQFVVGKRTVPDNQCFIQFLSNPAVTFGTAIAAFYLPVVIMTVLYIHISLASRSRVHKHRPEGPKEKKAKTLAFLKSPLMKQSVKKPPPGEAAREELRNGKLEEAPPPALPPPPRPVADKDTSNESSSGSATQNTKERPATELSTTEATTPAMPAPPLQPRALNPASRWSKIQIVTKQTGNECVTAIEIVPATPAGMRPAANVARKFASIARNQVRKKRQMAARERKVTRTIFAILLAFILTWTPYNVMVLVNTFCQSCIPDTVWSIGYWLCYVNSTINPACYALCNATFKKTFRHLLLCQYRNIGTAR

[2] = target: Muscarinic acetylcholine receptor M3 (Rattus norvegicus, UniProt P08483); assay: Negative allosteric modulation of rat muscarinic acetylcholine receptor M3 expressed in CHO cells assessed as inhibition of acetylcholine-induced calcium mobilization incubated for 150 secs prior to acetylcholine induction by Fluo-4 AM staining-based fluorescence assay; assay type: functional, cell-based
Muscarinic acetylcholine receptor M3, sequence (P08483 whole entry): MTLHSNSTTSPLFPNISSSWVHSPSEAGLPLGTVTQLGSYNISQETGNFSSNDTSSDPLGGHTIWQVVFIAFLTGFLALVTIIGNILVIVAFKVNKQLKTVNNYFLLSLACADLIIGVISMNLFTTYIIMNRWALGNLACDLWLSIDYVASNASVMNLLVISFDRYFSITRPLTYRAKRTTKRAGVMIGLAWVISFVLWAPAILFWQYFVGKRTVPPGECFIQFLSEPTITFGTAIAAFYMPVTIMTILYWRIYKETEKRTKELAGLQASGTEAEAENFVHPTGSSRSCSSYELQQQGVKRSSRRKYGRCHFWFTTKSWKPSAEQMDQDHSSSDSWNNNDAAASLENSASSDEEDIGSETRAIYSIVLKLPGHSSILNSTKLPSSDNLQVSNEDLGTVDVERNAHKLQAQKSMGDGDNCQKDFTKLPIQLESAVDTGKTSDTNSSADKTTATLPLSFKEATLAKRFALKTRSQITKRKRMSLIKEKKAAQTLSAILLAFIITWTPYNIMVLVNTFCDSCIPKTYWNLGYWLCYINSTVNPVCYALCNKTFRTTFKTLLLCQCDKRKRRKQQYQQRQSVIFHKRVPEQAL

Plasma [3] = assay: Fraction unbound in Sprague-Dawley rat plasma at 5 uM after 4 hrs by equilibrium dialysis method; assay type: ADME, cell-free
In short: (§1)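 Fraction unbound determined in plasma from rat, cynomolgus monkey and human.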

Plasma [4] = assay: Fraction unbound in human plasma at 5 uM after 4 hrs by equilibrium dialysis method; assay type: ADME, cell-free; in short: as §1
Cytochrome P450 1A2 = target: T2, Cytochrome P450 1A2 (Homo sapiens, UniProt P05177); assay: Inhibition of CYP1A2 in human liver microsomes using phenacetin as substrate preincubated for 15 mins followed by NADPH addition measured after 8 mins by LC/MS/MS analysis; assay type: ADME
T2 sequence (P05177 whole entry): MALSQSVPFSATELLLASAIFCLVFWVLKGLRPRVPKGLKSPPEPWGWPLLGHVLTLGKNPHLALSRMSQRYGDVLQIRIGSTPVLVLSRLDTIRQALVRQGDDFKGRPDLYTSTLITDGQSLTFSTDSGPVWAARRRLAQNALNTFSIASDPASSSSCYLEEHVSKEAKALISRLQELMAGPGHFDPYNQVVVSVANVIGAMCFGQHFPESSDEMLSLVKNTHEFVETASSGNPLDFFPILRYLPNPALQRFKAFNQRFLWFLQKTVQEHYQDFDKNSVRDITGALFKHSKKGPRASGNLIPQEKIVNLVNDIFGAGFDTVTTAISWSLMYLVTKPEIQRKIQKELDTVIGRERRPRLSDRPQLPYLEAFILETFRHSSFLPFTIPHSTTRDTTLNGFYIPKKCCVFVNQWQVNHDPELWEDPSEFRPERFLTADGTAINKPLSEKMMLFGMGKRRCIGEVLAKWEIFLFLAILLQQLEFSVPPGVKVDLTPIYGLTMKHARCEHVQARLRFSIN

Cytochrome P450 2C9 = Cytochrome P450 2C9 (Homo sapiens, UniProt P11712); assay: Inhibition of CYP2C9 in human liver microsomes using diclofenac as substrate preincubated for 15 mins followed by NADPH addition measured after 8 mins by LC/MS/MS analysis; assay type: ADME
Cytochrome P450 2C9, sequence (P11712 whole entry): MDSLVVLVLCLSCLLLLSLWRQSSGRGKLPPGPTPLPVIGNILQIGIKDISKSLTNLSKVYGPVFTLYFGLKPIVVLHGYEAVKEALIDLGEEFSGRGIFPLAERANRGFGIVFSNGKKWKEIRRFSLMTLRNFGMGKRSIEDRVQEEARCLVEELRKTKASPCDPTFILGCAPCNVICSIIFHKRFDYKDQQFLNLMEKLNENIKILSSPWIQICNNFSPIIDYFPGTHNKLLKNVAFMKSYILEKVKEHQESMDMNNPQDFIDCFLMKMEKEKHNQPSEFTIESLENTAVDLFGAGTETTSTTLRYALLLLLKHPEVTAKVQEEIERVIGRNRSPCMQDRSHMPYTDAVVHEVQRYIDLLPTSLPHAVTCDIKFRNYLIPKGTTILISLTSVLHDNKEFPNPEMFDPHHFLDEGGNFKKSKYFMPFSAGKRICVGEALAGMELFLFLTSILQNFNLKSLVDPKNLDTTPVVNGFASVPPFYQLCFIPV

Cytochrome P450 2D6 = Cytochrome P450 2D6 (Homo sapiens, UniProt P10635); assay: Inhibition of CYP2D6 in human liver microsomes using dextromethorphan as substrate preincubated for 15 mins followed by NADPH addition measured after 8 mins by LC/MS/MS analysis; assay type: ADME
Cytochrome P450 2D6, sequence (P10635 whole entry): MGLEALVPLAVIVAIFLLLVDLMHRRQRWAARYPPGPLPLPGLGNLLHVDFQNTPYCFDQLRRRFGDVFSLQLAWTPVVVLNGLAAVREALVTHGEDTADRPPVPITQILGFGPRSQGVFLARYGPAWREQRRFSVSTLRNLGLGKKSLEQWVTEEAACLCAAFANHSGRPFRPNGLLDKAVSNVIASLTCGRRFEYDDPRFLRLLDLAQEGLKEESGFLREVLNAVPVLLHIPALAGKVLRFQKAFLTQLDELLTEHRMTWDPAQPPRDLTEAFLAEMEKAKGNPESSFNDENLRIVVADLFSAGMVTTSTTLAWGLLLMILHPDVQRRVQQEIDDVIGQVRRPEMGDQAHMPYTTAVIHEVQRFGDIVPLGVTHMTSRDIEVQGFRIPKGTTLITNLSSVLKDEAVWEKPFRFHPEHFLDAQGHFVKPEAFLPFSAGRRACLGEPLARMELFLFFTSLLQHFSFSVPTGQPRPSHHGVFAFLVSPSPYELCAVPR

[5] = Plasma clearance in Sprague-Dawley rat at 1 mg/kg, iv; assay type: ADME, organism-based; parameters: dose 1 mg/kg, route intravenous
[6] = Elimination half life in Sprague-Dawley rat at 1 mg/kg, iv; assay type: ADME, organism-based; parameters: dose 1 mg/kg, route intravenous; details: in vivo, read-out: beta t1/2 (converted)
Cynomolgus monkey [7] = assay: Elimination half life in cynomolgus monkey at 1 mg/kg, iv; assay type: ADME, organism-based, Macaca fascicularis; parameters: dose 1 mg/kg, route intravenous; details: in vivo
Rattus norvegicus = assay: Volume of distribution at steady state in Sprague-Dawley rat at 1 mg/kg, iv; assay type: ADME, organism-based; parameters: dose 1 mg/kg, route intravenous; details: in vivo
Cynomolgus monkey [8] = assay: Volume of distribution at steady state in cynomolgus monkey at 1 mg/kg, iv; assay type: ADME, organism-based, Macaca fascicularis; parameters: dose 1 mg/kg, route intravenous; details: in vivo
[9] = Oral bioavailability in Sprague-Dawley rat; assay type: ADME, organism-based; details: in vivo
[10] = Cmax in po dosed Sprague-Dawley rat; assay type: ADME, organism-based; parameters: route oral; details: in vivo
[11] = Tmax in po dosed Sprague-Dawley rat; assay type: ADME, organism-based; details: in vivo
[12] = Ratio of brain to plasma partition coefficient in Sprague-Dawley rat at 10 mg/kg, po measured at 1 hr; assay type: ADME, organism-based; parameters: dose 10 mg/kg, route oral
In short: (§2)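 Oral CNS distribution study in male Sprague-Dawley rats (n=2), 10 mg/kg; brain and plasma sampled one hour post-dose. Total (Kp) and unbound (Kp,uu) brain-plasma partition coefficients calculated, with unbound fractions from plasma and brain homogenate binding.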

[13] = Ratio of unbound brain to plasma partition coefficient in Sprague-Dawley rat at 10 mg/kg, po measured at 1 hr; assay type: ADME, organism-based; parameters: dose 10 mg/kg, route oral; in short: as §2
[14] = target: Cannabinoid receptor 1 (Homo sapiens) (UniProt P21554); assay: Binding affinity to human CB1 receptor at 10 uM by radioligand binding assay relative to control
Cannabinoid receptor 1 (Homo sapiens), sequence (P21554 whole entry): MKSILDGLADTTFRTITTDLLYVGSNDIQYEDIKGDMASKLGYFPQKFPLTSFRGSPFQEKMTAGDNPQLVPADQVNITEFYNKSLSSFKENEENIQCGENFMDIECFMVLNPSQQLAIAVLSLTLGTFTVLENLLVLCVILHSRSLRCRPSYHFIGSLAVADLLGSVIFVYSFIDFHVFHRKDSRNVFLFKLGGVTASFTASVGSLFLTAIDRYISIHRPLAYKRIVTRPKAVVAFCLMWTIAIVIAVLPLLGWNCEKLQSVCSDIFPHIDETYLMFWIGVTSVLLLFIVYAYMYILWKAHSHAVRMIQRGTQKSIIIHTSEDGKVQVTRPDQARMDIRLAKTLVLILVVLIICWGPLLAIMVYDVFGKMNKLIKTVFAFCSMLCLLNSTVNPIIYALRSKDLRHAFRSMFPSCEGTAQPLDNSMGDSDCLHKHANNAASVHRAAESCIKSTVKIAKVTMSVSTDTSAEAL

[15] = target: T3, Muscarinic acetylcholine receptor M5 (Homo sapiens, UniProt P08912); assay: Negative allosteric modulation of human muscarinic acetylcholine receptor M5 expressed in CHO cells assessed as inhibition of acetylcholine-induced calcium mobilization incubated for 150 secs prior to acetylcholine induction by Fluo-4 AM staining-based fluorescence assay; assay type: functional, cell-based
T3 sequence (P08912 whole entry): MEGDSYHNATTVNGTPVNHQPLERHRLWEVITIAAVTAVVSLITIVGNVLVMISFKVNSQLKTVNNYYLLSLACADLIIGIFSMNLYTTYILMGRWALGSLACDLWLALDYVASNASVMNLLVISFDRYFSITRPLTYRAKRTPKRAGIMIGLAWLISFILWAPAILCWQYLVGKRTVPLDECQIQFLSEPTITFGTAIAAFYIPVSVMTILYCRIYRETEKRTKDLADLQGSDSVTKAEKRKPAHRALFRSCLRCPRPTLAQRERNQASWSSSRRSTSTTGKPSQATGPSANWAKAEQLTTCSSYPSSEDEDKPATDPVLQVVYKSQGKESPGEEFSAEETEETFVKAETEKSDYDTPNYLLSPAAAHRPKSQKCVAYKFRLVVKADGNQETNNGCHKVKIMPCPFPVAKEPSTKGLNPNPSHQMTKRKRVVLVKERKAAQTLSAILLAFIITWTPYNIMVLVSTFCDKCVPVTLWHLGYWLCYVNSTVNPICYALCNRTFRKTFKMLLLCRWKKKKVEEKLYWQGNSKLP

[16] = target: T4, Muscarinic acetylcholine receptor M5 (Homo sapiens) (UniProt P08912); assay: Negative allosteric modulation of human muscarinic acetylcholine receptor M5 expressed in CHO cells assessed as reduction of acetylcholine-induced calcium mobilization at 10 uM incubated for 150 secs prior to acetylcholine induction by Fluo-4 AM staining-based fluorescence assay relative to control; assay type: functional, cell-based; parameters: scale not given: the % may be the effect or the level left
T4 sequence (whole entry): T3 sequence (P08912 whole entry)

IC50 [1] [µM]	IC50 [2] [µM]	Fu (Plasma [3])	Fu (Plasma [4])	IC50 (Cytochrome P450 1A2) [µM]	IC50 (Cytochrome P450 2C9) [µM]	IC50 (Cytochrome P450 2D6) [µM]	clearance [5] [mL/min/kg]	half-life [6] [h]	beta t1/2 (Cynomolgus monkey [7]) [h]	Vdss (Rattus norvegicus) [L/kg]	Vdss (Cynomolgus monkey [8]) [L/kg]	bioavailability [9] [%]	Cmax [10] [nM]	Tmax [11] [h]	BPR [12]	K(p,uu,brain) [13]	inhibition [14] [%]	IC50 [15] [µM]	Activity [16] [%]	SMILES
> 30	> 30	0.029	0.013	25	7.4	26	2.5	80	10	16	1.9	80	1400	7	1.8	0.2	66	–	–	O=C(c1ccc(F)c(F)c1)N1CCN2C(=O)c3ccccc3[C@@]12c1ccc(Cl)cc1
> 30	> 30	–	–	–	–	–	–	–	–	–	–	–	–	–	–	–	–	1.05	0	O=C(c1ccc(F)c(F)c1)N1CCN2C(=O)c3ccccc3C12c1ccccc1 (configuration not stated)
